High-throughput results as filed in PubChem BioAssay.
Compounds with a hit are over-represented: about 1.7% of the library has one in this group of screens.
Apaf1 inhib: inhibitors of human Apaf-1 apoptosome | 0.71% of 330,000 active | AID 489030 | O14727 | inhibition, % at 20 µM | reconstituted apoptosome caspase-3 activity, DEVD-Rh110 fluorescence; active means inhibition of at least 40% at 20 µM;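 further: plate controls were DMSO wells for no effect and DEVD-CHO caspase inhibitor wells for full effect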
Target sequence (O14727 whole entry, looked up): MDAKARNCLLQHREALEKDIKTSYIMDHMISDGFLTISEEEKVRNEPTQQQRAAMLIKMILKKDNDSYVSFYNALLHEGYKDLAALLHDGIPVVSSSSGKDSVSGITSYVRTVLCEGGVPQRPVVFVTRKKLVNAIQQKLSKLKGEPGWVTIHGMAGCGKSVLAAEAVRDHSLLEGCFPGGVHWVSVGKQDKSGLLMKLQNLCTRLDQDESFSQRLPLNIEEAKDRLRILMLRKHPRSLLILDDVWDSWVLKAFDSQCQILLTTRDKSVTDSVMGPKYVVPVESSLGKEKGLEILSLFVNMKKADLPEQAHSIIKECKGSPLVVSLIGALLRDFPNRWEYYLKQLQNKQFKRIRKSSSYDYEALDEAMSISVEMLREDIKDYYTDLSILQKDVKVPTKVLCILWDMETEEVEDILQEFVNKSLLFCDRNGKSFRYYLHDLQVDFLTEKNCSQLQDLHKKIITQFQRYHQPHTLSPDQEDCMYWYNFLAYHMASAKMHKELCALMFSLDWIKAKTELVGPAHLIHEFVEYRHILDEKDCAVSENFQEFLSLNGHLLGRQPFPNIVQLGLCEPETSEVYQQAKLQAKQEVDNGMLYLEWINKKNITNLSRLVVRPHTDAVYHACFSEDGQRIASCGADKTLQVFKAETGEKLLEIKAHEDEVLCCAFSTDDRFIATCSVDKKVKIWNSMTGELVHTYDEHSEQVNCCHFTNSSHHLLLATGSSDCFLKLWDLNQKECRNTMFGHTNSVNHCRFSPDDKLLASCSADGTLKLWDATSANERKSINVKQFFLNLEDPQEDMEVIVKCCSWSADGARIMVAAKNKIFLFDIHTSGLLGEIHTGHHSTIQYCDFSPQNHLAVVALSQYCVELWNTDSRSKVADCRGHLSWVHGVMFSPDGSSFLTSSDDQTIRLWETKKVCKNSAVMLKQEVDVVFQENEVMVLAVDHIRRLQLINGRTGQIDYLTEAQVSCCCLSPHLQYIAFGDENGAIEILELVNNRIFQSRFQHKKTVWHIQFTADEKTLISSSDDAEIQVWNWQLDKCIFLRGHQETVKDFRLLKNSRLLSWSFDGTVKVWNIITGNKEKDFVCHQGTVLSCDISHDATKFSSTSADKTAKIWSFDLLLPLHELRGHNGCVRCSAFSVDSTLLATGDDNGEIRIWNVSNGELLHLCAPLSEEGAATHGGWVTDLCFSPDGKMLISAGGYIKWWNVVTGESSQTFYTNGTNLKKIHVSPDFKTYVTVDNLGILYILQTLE
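Medium: Hepes buffer, pH 7.5 / System: biochemical Apaf-1 apoptosome reconstitution / Measured by: Rh110 fluorescence, excitation 480 nm, emission 540 nm / Times: compound with Apaf-1, dATP, procaspase-3 30 min, then 50 min reaction, room temperature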
UBC13 inh: inhibitors of human UBC13 polyubiquitin chain formation. P61088. TR-FRET. inhibition, % at 20 µM. 0.47% of 330,000 active; in the data active means inhibition above about 45%, passing the limit was not always enough
ZTA DNA inh: ZTA (EBV) inhibition in EBNA-1 counter-screen | inhibition, % at 11 µM | ZTA-DNA binding, fluorescence polarization | 0.15% of 320,000 active | P03206; in the data active means inhibition above about 33%
EBNA-1 inhibitor: blocks EBNA-1 binding to DNA; EBNA-1 DNA binding, fluorescence polarization; inhibition, % at 14.8 µM; 0.34% of 300,000 active; AID 1950; in the data active means inhibition above about 28%
PREPL inhibitor: inhibits the human prolyl oligopeptidase-like enzyme; Q4J6C6; inhibition, % at 5.96 µM; 0.68% of 320,000 active; recombinant PREPL, fluorescence polarization activity-based probe; AID 2751; in the data active means inhibition above about 43%;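 further: 0% = enzyme with DMSO and 100% = wells lacking enzyme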
EBNA-1 confirm: EBNA-1 (EBV) inhibition, confirmation; shares compounds with EBNA-1 inhibitor; Recombinant EBNA-1 DBD, Cy5-DNA fluorescence polarization; inhibition, % at 14.8 µM; 35% of 830 active; AID 2292;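 active means mean inhibition across replicates above a set limit taken from the earlier primary screen, cut at about 28% in these data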;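 further: plate controls were EBNA-1 protein with DMSO for no effect and wells lacking EBNA-1 for full effect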
ZTA DNA inh trip: blocks Epstein-Barr virus ZTA in triplicate, EBNA-1 counter-screen. 830 tested, under 10 active. AID 2328. inhibition, % at 11.1 µM. shares compounds with EBNA-1 inhibitor. Zta-ZRE DNA binding, Cy5 fluorescence polarization;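 active means mean inhibition over triplicates above a set limit taken from the primary EBNA-1 screen, cut at about 37% in these data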;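 further: purified full length Zta protein with Cy5 labeled ZRE DNA probe; 0% = Zta with DMSO and 100% = wells lacking Zta protein; inhibitors lower polarization by freeing the labeled DNA probe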
* marks the source's active call; other numbers are inactive results; · = no result shown.

SMILES	Apaf1 inhib	UBC13 inh	ZTA DNA inh	EBNA-1 inhibitor	PREPL inhibitor	EBNA-1 confirm	ZTA DNA inh trip
Cc1ccccc1N(C(=O)c1snc(C(N)=O)c1N)C(C(=O)NCC1CCCO1)c1ccc(N(C)C)cc1 (stereo not given)	12	10	6	28*	-7	123*	10
CC(=O)c1ccc(N2CCN(C(=O)/C=C/c3ccc(S(=O)(=O)NCc4ccco4)cc3)CC2)cc1	-3	-10	-5	-7	-10	·	·
Cc1cc(NC(=O)c2cc(-c3ccc(C)s3)nc3ccccc23)no1	7	40	2	13	0	·	·
COc1ccc(S(=O)(=O)N2CCOCC2)cc1NC(=O)c1cccc(Cl)c1	14	-1	9	41*	4	20	-7
CCOC(=O)c1ccc(-c2csc(NC(=O)CN3CCC(C)CC3)n2)cc1	17	3	-12	43*	-3	70*	-1
CC(=O)Nc1ccc(S(=O)(=O)N2CCN(Cc3nc4sc(C)c(C)c4c(=O)[nH]3)CC2)cc1	-1	5	0	27*	9	55*	0
O=C(CCSc1nc2ccccc2s1)N/N=C/c1c(O)ccc2ccccc12	-2	-17	21	48*	13	6	8
CCCN1CCN(CCCNC(=O)Cn2nc(-c3ccc(C)cc3)ccc2=O)CC1	-22	-4	-9	-7	15	·	·
CC(=O)Nc1ccc(NC(=O)c2ccc(NS(=O)(=O)c3cccc4cccnc34)cc2)cc1	-1	1	5	39*	0	18	6
C=CCNC(=O)/C(C#N)=C/c1c(N2CCN(c3ccccc3)CC2)nc2c(C)cccn2c1=O	14	5	-2	4	24	·	·
NS(=O)(=O)c1ccc(NC(=O)/C=C/c2cn(-c3ccccc3)nc2-c2cccc(Cl)c2)cc1	-4	-12	5	30*	-40	39*	9
CN(C)c1nnnn1-c1ccc(Cl)cc1Cl	-14	0	-4	5	-5	·	·
O=C(C1=C[C@H](c2ccc(C(F)(F)F)cc2)C[C@H](OCc2ccc(CO)cc2)O1)N1CCCCCCC1	19	-1	-2	-1	36	·	·
O=C(NCc1ccccc1)c1nc(S(=O)(=O)Cc2ccccc2)ncc1Cl	0	15	-9	-2	6	·	·
CC1(C)OC(=O)N(c2ccccc2)C12C=Cc1c(ccc3ccccc13)O2 (stereo not given)	20	-10	-19	-12	12	·	·
N#CCC(=N)N1CCN(c2cccc(Cl)c2)CC1	2	-5	6	45*	-3	-10	-1
CCN(CC)S(=O)(=O)c1cc(NC(=O)CSc2nc3c(cc2C#N)C(=O)CC(C)(C)C3)ccc1C	11	-7	10	32*	-5	-8	-12
COc1ccccc1Nc1nc(NCCO)c2ccccc2n1	-1	-9	·	·	·	·	·
Nc1c(C(=O)NC2CCCCC2)nsc1C(=O)OCC(=O)NC1CCCCC1	8	-4	6	-5	-5	·	·
CC(C)c1ccc(C2/C(=C(\O)c3ccc4c(c3)OCCO4)C(=O)C(=O)N2CCN2CCOCC2)cc1 (stereo not given)	-7	-22	0	-19	9	·	·
N#C/C(=C\c1ccc(N2CCCC2)c([N+](=O)[O-])c1)c1nc2ccccc2[nH]1	24	-98	-11	-7	23	·	·
COc1ccc(/C=N/NC(=S)N[C@H]2CC3CCC2C3)cc1 (stereo not given in full)	1	-1	-7	-10	5	·	·
O=C(COC(=O)c1ccccc1Cl)Nc1ccc2[nH]c(=O)[nH]c2c1	4	-2	19	-1	2	·	·
Cc1ccc(NC(=S)N/N=C/c2c(C)nn(-c3ccccc3)c2N2CCCC2)cc1	8	-18	0	39*	21	-3	-7
CCOc1ccc(NC(=O)CCC(=O)N/N=C/c2ccc3c(c2)OCO3)cc1	-6	-8	2	35*	4	18	2
O=C(c1ccc(N2CCN(C(=O)c3ccccc3)CC2)cc1)c1cccc(F)c1	31	24	0	-1	12	·	·
COc1ccc(-c2cc(C(=O)Nc3cnn(Cc4ccccc4C)c3)no2)cc1OC	-5	24	1	36*	-22	23	10
COc1cc(NC(=O)COC(=O)/C=C/c2ccccc2Cl)cc(OC)c1	4	3	9	69*	10	30*	13
